From ChEMBL document CHEMBL4513216, “Probing the Open Global Health Chemical Diversity Library for Multistage-Active Starting Points for Next-Generation Antimalarials” (ACS Infect Dis, 2020) come the findings set out here.

This series can be described thus: Toxicity liver stage against HepG2, at 10uM. The following applies: human, HepG2-A16-CD81EGFP cells; read-out: INHIBITION
More on the design: test concentration 10 uM, cell line HepG2-A16-CD81EGFP. It counts as cell-based. In outline:
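Uninfected HepG2-A16-CD81EGFP cells, 3 × 10^3 per well, 1536-well, plated on prespotted compound at 10 μM final, parasite-free screening media added to match infected plates; puromycin 10 μM positive, DMSO 0.5% negative; run in parallel with 48 h PbLuc assay at 37 °C, 5% CO2; viability by CellTiter-Glo luminescence, normalized to controls.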
Regarding `Cc1ccccc1-n1cc(-c2ccnc(N[C@@H](CO)C(C)C)n2)cn1`, the cytotoxicity at 10 µM was -3.39%.

Turning to `CC(C)NC(=O)NC[C@H]1OC[C@@H](NCc2ccccc2F)[C@@H]1O`, the cytotoxicity at 10 µM was -1.31%.

As for `O=C([C@@H]1CSCN1)N1CCC2(CC1)CNCc1ccccc12`, the cytotoxicity at 10 µM is -2.08%.

In the case of `Cc1nc2ccnn2c(C)c1CCC(=O)N1CCN2CCCCC2C1` (stereo not given), the cytotoxicity at 10 µM was -8.82%.

As to `COCCN1C[C@@H]2CCCO[C@@H]2[C@H](N(C)Cc2ccco2)C1`, the cytotoxicity at 10 µM is -0.388%.

Turning to `O=C([C@H]1C[C@H]2OCC[C@H]2N(C(=O)c2cnccn2)C1)N1CCCCO1`, the cytotoxicity at 10 µM turned out to be 12.7%.

For the compound `Cc1ccccc1CNC(=O)CNc1ccc(OC2CCOC2)cc1` (stereo not given), the cytotoxicity at 10 µM worked out at 2.77%.

In the case of `CN(C)c1nc2c(c(N3CCC4(CC3)CNC(=O)C4)n1)CCCC2`, the cytotoxicity at 10 µM was 0.995%.

Take `CC(=O)Nc1ncc(S(=O)(=O)Nc2ccc(C)cc2)s1`: the cytotoxicity at 10 µM is 8.6%.

On to `CN(C)C(=O)CN1CCC(c2cccc(Cc3ccc(F)cc3)n2)CC1`, for which the cytotoxicity at 10 µM was -22.3%.

In the case of `O=C(c1cccnc1N1CCN(CCO)CC1)N1CCCC1`, the cytotoxicity at 10 µM was -1.32%.

For the compound `Cc1cnc(-c2nc(C3CCN(Cc4ccccc4O)CC3)no2)cn1`, the cytotoxicity at 10 µM was determined as 3.66%.

Turning to `OCc1cccc(OCc2ccon2)c1`, the cytotoxicity at 10 µM turned out to be 0.266%.

Take `CN(CCc1ccccn1)C(=O)C1Cc2ccccc2CN1C` (stereo not given): the cytotoxicity at 10 µM was found to be 1.47%.

For `Cc1ccc2c(c1)c(CNC(=O)C1CCCN(CC(N)=O)C1)nn2C` (stereo not given), the cytotoxicity at 10 µM was -17.9%.

Regarding `CCN(C)C1COC2(CCN(C(=O)c3cccc(Cl)c3)CC2)C1` (stereo not given), the cytotoxicity at 10 µM was -5.66%.

Turning to `CC(C)OC(=O)N1C[C@@H]2CC[C@H]1CN(C(=O)c1ccccc1)C2`, the cytotoxicity at 10 µM stood at 0.608%.

On to `CC[C@H](C)Nc1ncc(-c2ccn(C3CCN(C(C)=O)CC3)n2)cn1`, for which the cytotoxicity at 10 µM is -9.22%.

For `COc1ccc(Cl)cc1NCC(=O)N(Cc1cccnc1)C1CC1`, the cytotoxicity at 10 µM amounted to 11.8%.

With `O=C1CC(c2ccc(C(=O)O)cc2)c2ncn(-c3ccc(F)cc3)c2N1` (stereo not given), the cytotoxicity at 10 µM was -3.67%.

Take `Cc1nc(C2(O)CCCNCC2)sc1CCOc1ccc(F)c(F)c1` (stereo not given): the cytotoxicity at 10 µM is -21.4%.

As for `Cc1c(CN2CCCC(C(=O)c3ccccc3)C2)cc(C#N)n1C` (stereo not given), the cytotoxicity at 10 µM was -6.63%.

For `Cc1cc(C(=O)N2CCC[C@]3(C[C@H](OCC4CC4)CO3)C2)no1`, the cytotoxicity at 10 µM was -78.8%.

In the case of `CCS(=O)(=O)CCN1CCCC1c1noc(C)n1` (stereo not given), the cytotoxicity at 10 µM was -10.4%.

On to `CN1CCC(c2nc3ccc(-c4cccc(F)c4)cn3n2)CC1`, for which the cytotoxicity at 10 µM stood at 10.4%.

Regarding `Cc1cccc(C(=O)N2CCN(CCC(C)C)CC2)n1`, the cytotoxicity at 10 µM is -3.53%.

For `Cc1nc(-c2c(C)noc2C)cc(C2CCN(CC(=O)N(C)C)CC2)n1`, the cytotoxicity at 10 µM is 5.84%.

`Cc1noc(C)c1CN1CCN(c2ccnc(-c3ccccc3)n2)CC1`: the cytotoxicity at 10 µM turned out to be 6%.

For `CS(=O)(=O)c1ccc(NC(=O)CSc2ccc3c(c2)CCC3)cc1`, the cytotoxicity at 10 µM is 5.73%.

Take `COc1cccn(C(C)C(=O)NC2CCCC2)c1=O` (stereo not given): the cytotoxicity at 10 µM was found to be 5.32%.

Consider `Cn1nc(CNC(=O)C2CCCC2)cc1C1CC1`, for which the cytotoxicity at 10 µM is -0.265%.

As to `CCCc1noc(CS(=O)(=O)c2cccc(OC)c2)n1`, the cytotoxicity at 10 µM stood at 17.4%.

Consider `COc1coc(CN2CCCC(CCc3ccccc3F)C2)cc1=O` (stereo not given), for which the cytotoxicity at 10 µM was -1.62%.

On to `COc1ccc(C(=O)NCCNC(=O)c2cncnc2C)cc1`, for which the cytotoxicity at 10 µM was found to be 7.98%.

On to `N#Cc1cc(F)ccc1NCC1CCN(S(=O)(=O)C(F)F)CC1`, for which the cytotoxicity at 10 µM was 18.4%.

Turning to `Cc1c(F)cccc1S(=O)(=O)NCC(C)(C)CC(C)O` (stereo not given), the cytotoxicity at 10 µM is -8.29%.

For `O=C1C[C@H]2[C@@H](CCN2C(=O)Cc2ccccc2)N1Cc1cccnc1`, the cytotoxicity at 10 µM is -3.86%.

In the case of `Cn1cc(C2CC(=O)NC23CCN(C(=O)NC2CC2)CC3)cn1` (stereo not given), the cytotoxicity at 10 µM was found to be 4.97%.

On to `O=C(CCC(=O)N1CCCC1c1ccsc1)N1CCOCC1` (stereo not given), for which the cytotoxicity at 10 µM was -10.2%.

Take `Cn1c2ccc(F)cc2c2ncn(CCCN(CCO)CCO)c(=O)c21`: the cytotoxicity at 10 µM was 11.2%.

In the case of `CN(C)CCN(C)C[C@@H]1CN(Cc2cccc(O)c2)C[C@@H]1CO`, the cytotoxicity at 10 µM turned out to be 0.972%.

On to `Cc1ccc2c(c1)cc(CN1CC[C@](C)(O)[C@H](C)C1)n2C`, for which the cytotoxicity at 10 µM amounted to 0.379%.

With `Cc1cnc(CNC(=O)NCc2cccnc2N(C)C)s1`, the cytotoxicity at 10 µM is -12.4%.

As for `COC(=O)c1ccccc1NS(=O)(=O)c1c(C)nn(C)c1C`, the cytotoxicity at 10 µM was -4.12%.

Consider `Fc1cccc(CN2CCOC3(COCCN(CC4CC4)C3)C2)c1` (stereo not given), for which the cytotoxicity at 10 µM is -111%.

In the case of `CC(C)CN1C[C@@H]2C(=O)NC3(CCN(C(=O)c4cccnc4)CC3)[C@@H]2C1`, the cytotoxicity at 10 µM amounted to 5.53%.

For the compound `Cc1c(NCCOCC(F)(F)F)cccc1C(=O)N1CCCC1`, the cytotoxicity at 10 µM was -0.595%.

Consider `CC(C)c1nc(CSc2nnc(Cn3cncn3)o2)cs1`, for which the cytotoxicity at 10 µM was 3.19%.

Consider `CN1CCOC(CNCc2c(Cl)nc3ccccn23)C1` (stereo not given), for which the cytotoxicity at 10 µM was -0.0638%.

In the case of `Cc1nn(C)cc1S(=O)(=O)NCC(c1ccccc1Cl)N1CCCC1` (stereo not given), the cytotoxicity at 10 µM was -1.29%.

With `Cc1ccc2c(n1)N(CC1CC1)CCN(S(=O)(=O)C1CC1)C2`, the cytotoxicity at 10 µM is 12.4%.

With `CN(C)CC(=O)N1CCCC1c1cncc(Oc2ccc(F)cc2)n1` (stereo not given), the cytotoxicity at 10 µM is -10.9%.

Take `c1ccc(CCN2CCCC2c2ccnc(Nc3ncccn3)n2)cc1` (stereo not given): the cytotoxicity at 10 µM is 2.14%.

Turning to `CC(C(=O)NCCN1CCN(C)CC1)n1cncn1` (stereo not given), the cytotoxicity at 10 µM came out at 0.449%.

Turning to `COc1ccc(-n2ccc(C(=O)NCCn3ccnc3)n2)cc1`, the cytotoxicity at 10 µM was -7.2%.

Take `CN(C)CC1CSCCCN1C(=O)c1cccc(C(F)(F)F)c1` (stereo not given): the cytotoxicity at 10 µM was -5.03%.

Consider `Cc1nc(CN(C)C2CCN(CCc3cccs3)C2)no1` (stereo not given), for which the cytotoxicity at 10 µM was determined as 6.03%.

With `Cc1nc(CNC(=O)Nc2cc(F)ccc2N2CCN(C)CC2)no1`, the cytotoxicity at 10 µM was -8.8%.

`CC1Cc2ccccc2N1C(=O)Cn1nc(-c2cccs2)ccc1=O` (stereo not given): the cytotoxicity at 10 µM was -9.08%.

With `O=C(Cc1ccc2c(c1)CCCC2)NCCc1ccccn1`, the cytotoxicity at 10 µM came to 1.9%.

For the compound `CCc1nc(CN2CCCN(C(=O)CC(F)(F)F)CC2)cs1`, the cytotoxicity at 10 µM was -18.9%.

In the case of `CCC(=O)NC(CC(C)C)c1cccs1` (stereo not given), the cytotoxicity at 10 µM turned out to be 6.18%.

As for `COc1cc2nc3n(c(=O)c2cc1OC)CCN(C)CC3`, the cytotoxicity at 10 µM amounted to 2.39%.

For `COc1ccccc1-n1nc(CC(C)C)nc1Cc1nnc(N)s1`, the cytotoxicity at 10 µM is 6.17%.

Take `Cc1nn(C)c(N(C)C)c1CNCCS(C)(=O)=O`: the cytotoxicity at 10 µM was -17.4%.

In the case of `Cc1cc(=O)[nH]c(-n2nc(-c3cccs3)cc2N)n1`, the cytotoxicity at 10 µM was found to be 4.57%.

As to `Cc1cc(C)c(C(=O)N2CCOCC2c2c(C)n[nH]c2C)o1` (stereo not given), the cytotoxicity at 10 µM is -4.01%.

In the case of `Cc1nn(C)c(C)c1C1COCCN1C(=O)c1cnc(N)c(Cl)c1` (stereo not given), the cytotoxicity at 10 µM is -8.21%.

On to `CCC(C)NC(=O)NCc1cc2n(n1)CCCN(C1CCCCC1)C2` (stereo not given), for which the cytotoxicity at 10 µM was found to be 3.11%.

For the compound `Cc1csc(-c2cccc(NC(=O)NCC(C)(C)C(N)=O)c2)n1`, the cytotoxicity at 10 µM was -4.25%.

Consider `Cc1nn(C)c(N(C)C)c1CNCc1cccnc1`, for which the cytotoxicity at 10 µM worked out at 6%.

With `Cc1c(C2CCCN(C(=O)c3ccn(C)n3)C2)n2c(nc1=O)CCC2` (stereo not given), the cytotoxicity at 10 µM was 0.862%.

Regarding `Cc1cc(C(=O)NCC(=O)NC(c2ncccc2C)C(C)C)c(C)o1` (stereo not given), the cytotoxicity at 10 µM is -9.6%.

As to `Cc1ccc(CN2CCOC(C)(c3cnn(C)c3)C2)cc1` (stereo not given), the cytotoxicity at 10 µM was -4.16%.

For `CC1(C)CC(n2cc3nc(N4CCCC4)[nH]cc-3c2=O)CC(C)(C)N1`, the cytotoxicity at 10 µM stood at 9.46%.

Regarding `Cc1nn(C)c(Cl)c1C1CCCN1CC(=O)NCc1ccco1` (stereo not given), the cytotoxicity at 10 µM came out at 1.48%.

Take `CC(C)[C@H](CO)Nc1nccc(-c2c[nH]nc2-c2ccncc2)n1`: the cytotoxicity at 10 µM is -4.66%.

As for `Cc1cc(C)cc(C(C)NC(=O)c2ccc(CS(C)(=O)=O)o2)c1` (stereo not given), the cytotoxicity at 10 µM is 2.49%.

For `Cc1nc(C)c(C)c(NCCSc2ccccn2)n1`, the cytotoxicity at 10 µM is -4.23%.

Consider `Cc1n[nH]cc1C(=O)N1CCCC(c2cccc(-n3ccnc3)n2)C1` (stereo not given), for which the cytotoxicity at 10 µM is -9.69%.

With `COc1cccc(-n2cc(-c3ccnc(N[C@@H](CO)C(C)C)n3)cn2)c1`, the cytotoxicity at 10 µM is -1.15%.

For the compound `COCCN1CCC(CNC(=O)Nc2ccc(F)c(Cl)c2)C1` (stereo not given), the cytotoxicity at 10 µM came out at 2.59%.

`CCCn1cc(C(=O)n2nc(C)cc2C)c(S(=O)(=O)N2CCSCC2)n1`: the cytotoxicity at 10 µM was -10.1%.

`COCc1cc(C[C@@H]2CC[C@H](O)[C@@H](CNCC(C)C)O2)no1`: the cytotoxicity at 10 µM was found to be 0.847%.

With `COCCNC(=O)Cn1cc(NC(=O)c2ccc(C(C)(C)C)cc2)cn1`, the cytotoxicity at 10 µM was -9.94%.

As to `CN(C)CCOCc1nnc2n1CCN(c1cnccn1)CC2`, the cytotoxicity at 10 µM was determined as 5.62%.

As for `Cc1cccc(OC2CN(C(=O)C3CC(=O)N(C(C)(C)C)C3)C2)c1` (stereo not given), the cytotoxicity at 10 µM came to 4.4%.

Regarding `Cc1ccc(C(=O)N2CCC3(CC2)CCN(CCN(C)C)C3=O)cn1`, the cytotoxicity at 10 µM turned out to be 5.36%.

Regarding `c1cnn(C2CN(Cc3nc(-c4ccsc4)no3)C2)c1`, the cytotoxicity at 10 µM was -12.2%.

As for `CC(C)C(C(=O)N1CCCN(Cc2cscn2)CC1)n1cncn1` (stereo not given), the cytotoxicity at 10 µM is -2.1%.

Take `CCc1noc(C(C)N2CCN(CCOCC(F)(F)F)CC2)n1` (stereo not given): the cytotoxicity at 10 µM is -9.45%.

In the case of `O=C(O)CCc1cc2n(n1)CCCN(C(=O)c1ccc3cc[nH]c3c1)C2`, the cytotoxicity at 10 µM was -13.3%.

As to `NC(=O)N1CC[C@H]2CO[C@H](CNC(=O)c3ccnnc3)[C@H]2C1`, the cytotoxicity at 10 µM was -4.7%.

Consider `Cc1csc(N2CCCN(C(=O)c3c(C)noc3C)CC2)n1`, for which the cytotoxicity at 10 µM is -10.6%.

On to `Cc1cccc(CN2CC3C[C@]3(NC(=O)c3ccoc3)C2)n1` (stereo not given in full), for which the cytotoxicity at 10 µM is -147%.
